Laboratory results from ChEMBL document CHEMBL4028848, “Discovery of N-{4-[5-(4-Fluorophenyl)-3-methyl-2-methylsulfanyl-3H-imidazol-4-yl]-pyridin-2-yl}-acetamide (CBS-3595), a Dual p38α MAPK/PDE-4 Inhibitor with Activity against TNFα-Related Diseases” (J Med Chem, 2017).
Active and inactive are the calls of the source. No cut-off for these calls is given here.

What was measured:
Canis familiaris = assay: Cmax in Beagle dog assessed as 4-(4-(4-fluorophenyl)-1-methyl-2-(methylsulfinyl)-1H-imidazol-5-yl)pyridin-2-amine level at 40 mg/kg, po by LC-MS/MS analysis; assay type: ADME, organism-based, Canis lupus familiaris; design: dose 40 mg/kg, route oral; details: in vivo
How it was run: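 Toxicokinetics from a maximum-tolerated-dose study in four Beagle dogs given 40 mg/kg orally. Plasma levels of both parent and its predominant metabolite were monitored.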

[1] = molecular target: Mitogen-activated protein kinase 10 (Homo sapiens) (UniProt P53779); assay: Inhibition of JNK3 (unknown origin) at 10 uM relative to control
Chain of Mitogen-activated protein kinase 10 (Homo sapiens) (P53779 whole entry): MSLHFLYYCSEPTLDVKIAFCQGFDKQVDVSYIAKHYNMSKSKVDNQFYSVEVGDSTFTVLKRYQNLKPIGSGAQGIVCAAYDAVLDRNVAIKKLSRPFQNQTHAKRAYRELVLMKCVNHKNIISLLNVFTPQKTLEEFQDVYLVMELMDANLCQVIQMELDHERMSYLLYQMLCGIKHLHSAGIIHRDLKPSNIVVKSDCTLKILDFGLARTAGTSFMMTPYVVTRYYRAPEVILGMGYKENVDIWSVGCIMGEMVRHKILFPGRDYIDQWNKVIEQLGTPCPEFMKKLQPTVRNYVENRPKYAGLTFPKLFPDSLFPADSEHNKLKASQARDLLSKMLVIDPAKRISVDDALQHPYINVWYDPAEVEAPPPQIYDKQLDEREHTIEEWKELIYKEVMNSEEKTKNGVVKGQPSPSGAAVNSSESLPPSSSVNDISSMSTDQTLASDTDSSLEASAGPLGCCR

Liver = assay: Drug metabolism in human liver microsomes assessed as N-(4-(4-(4-fluorophenyl)-1-methyl-2-(methylsulfinyl)-1H-imidazol-5-yl)pyridin-2-yl)acetamide formation at 10 to 100 uM; assay type: ADME, microsome
How it was run: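 Test compound incubated at 10, 30 and 100 μM with liver microsomes from rat, Cynomolgus monkey or human, and metabolites monitored.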

Mus musculus [2] = assay: In vivo inhibition of P38 MAPKalpha in BALB/c mouse assessed as decrease in LPS/GalN-stimulated TNFalpha level in plasma at 30 mg/kg, po administered via gavage pretreated for 1 hr followed by LPS/GalN addition measured after 1.5 hrs relative to control; assay type: functional
How it was run: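 Male BALB/c mice, n = 6/group, given 3, 10 or 30 mg/kg orally by gavage 1 h before i.p. D-GalN (500 mg/kg) plus LPS (1.5 μg/kg). Blood was taken by cardiac puncture and plasma TNFα measured against a vehicle-only control.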

Rattus norvegicus [3] = assay: Antiarthritic activity in Lewis rat assessed as decrease in collagen-induced arthritic score at 25 mg/kg, po bid administered for 10 days; assay type: functional, organism-based
How it was run: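 Collagen-induced arthritis in male Lewis rats (5–6 per group). Groups received vehicle, dexamethasone 1 mg/kg, test item 50 mg/kg once daily, or 25 mg/kg twice daily for 10 days. Body weight, arthritic score and paw volume were monitored, and serum COMP was measured at the end.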

Mus musculus [4] = assay: Antiarthritic activity in human TNF transgenic mouse model assessed as reduction in cartilage damage at 20 to 50 mg/kg/day, po for 10 weeks; assay type: functional, organism-based
How it was run: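 Heterozygous human TNF transgenic mice (8 per group) were dosed orally for ten weeks with 20 or 50 mg/kg/day as a methylcellulose suspension, alongside vehicle and infliximab i.p. controls. Joint swelling and grip strength were scored weekly, and hind paws were examined histologically at the end.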

[5] = Half life in male Sprague-Dawley rat at 30 mg/kg, po by LC-MS/MS analysis; assay type: ADME, organism-based; details: in vivo
Rattus norvegicus [6] = assay: Toxicity in rat assessed as excessive defecation at 30 to 300 mg/kg, po administered as single dose; assay type: organism-based; details: in vivo
Cynomolgus monkey [7] = assay: Toxicity in cynomolgus monkey assessed as induction of trchycardia at 6 to 20 mg/kg, po measured after 0.5 to 6 hrs post dose; assay type: organism-based, Macaca fascicularis; details: in vivo
Cynomolgus monkey [8] = assay: Toxicity in cynomolgus monkey assessed as decrease in PQ at 6 to 20 mg/kg, po; assay type: organism-based, Macaca fascicularis; details: in vivo

**Q.** Which Cmax (Canis familiaris) does the source give for `Cn1c([S+](C)[O-])nc(-c2ccc(F)cc2)c1-c1ccnc(N)c1` (stereo not given) here?
**A.** 5.1 µM

**Q.** Which inhibition [1] does the source give for `CC(=O)Nc1cc(-c2c(-c3ccc(F)cc3)nc([S+](C)[O-])n2C)ccn1` (stereo not given) here?
**A.** 76%

**Q.** What about the Drug metabolism (Liver) of the same molecule?
**A.** Metabolite_Detected

**Q.** And the inhibition in vivo at 30 mg/kg (Mus musculus [2])?
**A.** 95%

**Q.** And the Activity (Rattus norvegicus [3])?
**A.** Active

**Q.** And the Activity (Mus musculus [4])?
**A.** Active

**Q.** What about the half-life [5] of the same molecule?
**A.** 1.8 h

**Q.** What about the Activity (Rattus norvegicus [6]) of the same molecule?
**A.** Toxic

**Q.** And the Activity (Cynomolgus monkey [7])?
**A.** Toxic

**Q.** What about the Activity (Cynomolgus monkey [8]) of the same molecule?
**A.** Toxic
